CendR NRP1 mod = modulators of CendR peptide binding to human neuropilin-1. O14786. FAM-RPARPAR peptide binding to NRP-1, fluorescence polarization. inhibition, % at 25 µM. 360,000 tested, 0.85% active. AID 602438;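 active means inhibition or corrected inhibition above about 18%, plus a signal ratio from 0.5 to 1.5, limit read from the data, passing the limit was not always enough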
Target sequence (O14786 whole entry, looked up): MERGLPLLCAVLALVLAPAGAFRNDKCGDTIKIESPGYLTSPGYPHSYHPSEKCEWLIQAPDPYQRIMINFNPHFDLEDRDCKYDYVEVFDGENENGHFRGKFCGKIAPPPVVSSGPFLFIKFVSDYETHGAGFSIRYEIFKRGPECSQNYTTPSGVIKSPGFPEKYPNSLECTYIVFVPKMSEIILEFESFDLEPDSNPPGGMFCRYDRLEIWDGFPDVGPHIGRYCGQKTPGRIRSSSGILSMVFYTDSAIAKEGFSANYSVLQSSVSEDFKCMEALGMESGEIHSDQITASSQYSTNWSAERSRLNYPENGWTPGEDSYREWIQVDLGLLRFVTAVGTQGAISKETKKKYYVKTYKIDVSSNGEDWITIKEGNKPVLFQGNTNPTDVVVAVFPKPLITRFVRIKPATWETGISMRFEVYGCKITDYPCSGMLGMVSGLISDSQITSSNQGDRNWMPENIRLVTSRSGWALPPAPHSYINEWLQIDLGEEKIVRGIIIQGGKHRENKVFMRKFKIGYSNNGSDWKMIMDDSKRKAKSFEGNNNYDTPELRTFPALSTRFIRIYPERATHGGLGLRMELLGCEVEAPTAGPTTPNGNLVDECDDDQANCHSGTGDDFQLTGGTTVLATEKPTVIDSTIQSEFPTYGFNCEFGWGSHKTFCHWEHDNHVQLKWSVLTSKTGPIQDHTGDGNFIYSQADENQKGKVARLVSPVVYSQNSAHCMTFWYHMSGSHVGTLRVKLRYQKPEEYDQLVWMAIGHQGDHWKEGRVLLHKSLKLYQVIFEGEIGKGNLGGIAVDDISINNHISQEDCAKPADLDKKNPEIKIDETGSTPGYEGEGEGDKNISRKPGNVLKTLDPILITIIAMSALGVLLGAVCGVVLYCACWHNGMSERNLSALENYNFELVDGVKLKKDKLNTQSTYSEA
hiPSC survival = increases survival of single human iPS cells | survival enhancement, % at 20 µM | 360,000 tested, 0.044% active | hiPSC single-cell survival, ATPlite luminescence; 100% = ROCK inhibitor wells, 0% = DMSO; in the data active means survival enhancement above about 18%;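 further: cells exposed to compounds for 16 hours before the ATP read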
SKN-1 inh = blocks SKN-1 activity in C. elegans; 360,000 tested, 0.49% active; AID 624304; inhibition, % at 21.8 µM; C. elegans VP596 Pgst-4::GFP/RFP ratio, acrylamide-induced, 24 h;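 active means interference check ratio from 0.5 to 1.5 plus GFP to RFP signal ratio inhibition reaching or exceeding a fixed threshold, cut at about 30% in these data, passing the limit was not always enough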
MT1-MMP act inh = inhibitors of human MT1-MMP activation | P50281 | 360,000 tested, 0.061% active | HT1080 RFP-PRO-GFP cells, GFP/RFP ratio fluorescence, overnight; percent of plate control window, DMSO zero | AID 651647 | GFP/RFP ratio change, % at 20 µM;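 active means GFP/RFP ratio change of at least 30% with cell ATP level not reduced by more than half and red fluorescence within 50% of control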
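Assay system – RFP-PRO-GFP reporter HT1080 cells · Compound dosing – single dose of 20 µM compound, 1% DMSO final · Incubation – overnight compound exposure at 37 °C · Measure – GFP/RFP fluorescence ratio · Benchmarks – DMSO wells and RFP-L50D-GFP cells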
Numbers stand for hits; ! = a repeat was not active. Hits are enriched below; roughly 1.4% of the tested compounds scored in any of these assays.

Results for CN1c2ccccc2C(C)(C)C12CC(c1ccc(S(=O)(=O)N3CCCCC3)cc1)=NO2 (stereo not drawn) ?
CendR NRP1 mod: 19.3; hiPSC survival: inactive; SKN-1 inh: inactive; MT1-MMP act inh: inactive

Results for Cc1cc(C)c(NS(=O)(=O)c2ccccc2)c(C)n1 ?
CendR NRP1 mod: inactive; hiPSC survival: inactive; SKN-1 inh: inactive; MT1-MMP act inh: inactive

How did COc1ccc(-n2nnnc2SCC(=O)N(C)C2CCS(=O)(=O)C2)cc1 (stereo not drawn) do in these assays?
CendR NRP1 mod: 26; hiPSC survival: inactive; SKN-1 inh: inactive; MT1-MMP act inh: inactive

How did O=C(COc1ccc(Cl)cc1Cl)N1CCN(C(=O)c2ccco2)CC1 do in these assays?
CendR NRP1 mod: inactive; hiPSC survival: inactive; SKN-1 inh: inactive; MT1-MMP act inh: inactive

How did O=C1[C@H]2[C@H](C=CC[C@H]2C(=O)N2CCN(c3ccccc3)CC2)CCN1Cc1ccccc1 do in these assays?
CendR NRP1 mod: 27.7; hiPSC survival: inactive; SKN-1 inh: inactive; MT1-MMP act inh: inactive

Results for O=C(CCc1ccc(Oc2cc([N+](=O)[O-])cc([N+](=O)[O-])c2)cc1)N1CCCCCC1 ?
CendR NRP1 mod: 26.0; hiPSC survival: inactive; SKN-1 inh: inactive; MT1-MMP act inh: inactive

Results for COc1ccc2c(c1)c(C(=O)N/N=C/c1ccc(Br)cc1)c(C)n2C ?
CendR NRP1 mod: 26; hiPSC survival: inactive; SKN-1 inh: inactive; MT1-MMP act inh: inactive

What do the screens show for `CCOc1ccc(-c2nc(-c3cccnc3)no2)cc1`?
CendR NRP1 mod: inactive; hiPSC survival: inactive; SKN-1 inh: 53; MT1-MMP act inh: inactive

How did COc1cccc(COc2cc3ccccc3nc2C)c1 do in these assays?
CendR NRP1 mod: inactive; hiPSC survival: inactive; SKN-1 inh: 45; MT1-MMP act inh: inactive

How did CCOc1ccc(-c2cnc3ccccc3n2)cc1 do in these assays?
CendR NRP1 mod: inactive; hiPSC survival: inactive; SKN-1 inh: 35; MT1-MMP act inh: inactive

What do the screens show for `CN1CCCC(OC(=O)c2cccc(Cl)c2)C1` (stereo not drawn)?
CendR NRP1 mod: 30; hiPSC survival: inactive; SKN-1 inh: inactive; MT1-MMP act inh: inactive

How did Cc1ccnc(NC(c2ccncc2)c2c(C)[nH]c3ccccc23)c1 (stereo not drawn) do in these assays?
CendR NRP1 mod: inactive; hiPSC survival: inactive; SKN-1 inh: inactive; MT1-MMP act inh: inactive

Results for CC(C)Oc1cc(NC(=O)CS(=O)CC(=O)Nc2cccc(C(F)(F)F)c2)c(Cl)cc1Cl (stereo not drawn) ?
CendR NRP1 mod: inactive; hiPSC survival: inactive; SKN-1 inh: inactive; MT1-MMP act inh: inactive

How did CS(=O)(=O)N1CCC(C(=O)NCc2ccc(Cl)cc2)CC1 do in these assays?
CendR NRP1 mod: inactive; hiPSC survival: inactive; SKN-1 inh: inactive; MT1-MMP act inh: inactive

Results for Cc1nc2nc(CSc3nnc(C)s3)cc(=O)n2[nH]1 ?
CendR NRP1 mod: 24!; hiPSC survival: inactive; SKN-1 inh: inactive; MT1-MMP act inh: inactive

Results for CCC(=O)Nc1cccc(C(=O)/C=C/c2ccccc2)c1 ?
CendR NRP1 mod: inactive; hiPSC survival: inactive; SKN-1 inh: inactive

How did NC(=O)C1CCCN(CC(O)COCc2ccc(Cl)cc2)C1 (stereo not drawn) do in these assays?
CendR NRP1 mod: inactive; hiPSC survival: inactive; SKN-1 inh: inactive; MT1-MMP act inh: inactive

Results for O=C(CN1C(=O)NC2(CCCc3ccccc32)C1=O)N1CCN(c2cccc(C(F)(F)F)c2)CC1 (stereo not drawn) ?
CendR NRP1 mod: inactive; hiPSC survival: inactive; SKN-1 inh: inactive; MT1-MMP act inh: inactive

Results for Cc1ccccc1NC1=C/C(=N\S(=O)(=O)c2cccs2)c2ccccc2C1=O ?
CendR NRP1 mod: inactive; hiPSC survival: inactive; SKN-1 inh: inactive; MT1-MMP act inh: inactive

Results for C/C(=N\N=c1/sc2ccccc2n1C)c1ccc(N2CCOCC2)cc1 ?
CendR NRP1 mod: inactive; hiPSC survival: inactive; SKN-1 inh: inactive; MT1-MMP act inh: inactive

How did O=C(CCS(=O)(=O)c1ccc(Br)s1)N1CCc2ccccc21 do in these assays?
CendR NRP1 mod: 34.3; hiPSC survival: inactive; SKN-1 inh: inactive; MT1-MMP act inh: inactive

How did CC(=O)O[C@@H]1[C@@]2(C)O[C@H]2CC[C@]23O[C@H]2[C@H](OC3=O)C2=C(C)C(=O)O[C@@]21O do in these assays?
CendR NRP1 mod: inactive; hiPSC survival: inactive; SKN-1 inh: inactive; MT1-MMP act inh: inactive

How did CCOc1ccc(N(CC(=O)N2CCC(Cc3ccccc3)CC2)S(C)(=O)=O)cc1 do in these assays?
CendR NRP1 mod: 28.9; hiPSC survival: inactive; SKN-1 inh: inactive; MT1-MMP act inh: inactive

Results for COc1ccccc1NS(=O)(=O)c1ccc(C)c(C(=O)Nc2ccc(S(=O)(=O)Nc3onc(C)c3C)cc2)c1 ?
CendR NRP1 mod: 33; hiPSC survival: inactive; SKN-1 inh: inactive; MT1-MMP act inh: inactive
